Assays:
[1] = Cytotoxicity against non-infected human U2OS cells assessed as decrease in number of cells after 96 hrs by Draq5 staining-based high content screening assay; assay type: toxicity, cell-based
In short: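 Separate plate with non-infected U2OS cells (700/well, DMEM + 10% FBS) and compounds in 15-point 2-fold dilutions, top 200 µM, 1% DMSO final. After 96 h, fixed with 4% paraformaldehyde, stained with 5 µM Draq5, cells counted by imaging. CC50 from sigmoidal variable-slope curve fitting.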

[2] = test system: Trypanosoma cruzi; experiment: Antitrypanosomal activity against amastigote stage of Trypanosoma cruzi Y infected in human U2OS cells after 96 hrs by Draq5 staining-based high content screening assay; assay type: functional, cell-based
In short: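 U2OS cells (700/well, high glucose DMEM + 10% heat-inactivated FBS) seeded and incubated 24 h at 37 °C/5% CO2. Infected next day with 2800 Y strain trypomastigotes from LLC-MK2 cultures in low glucose DMEM + 2% FBS. Compounds added on day 3 as 15-point 2-fold dilutions, 1% DMSO final, top 200 µM. After 96 h, fixed in 4% paraformaldehyde, 5 µM Draq5 stain, imaged. Infection ratio normalized to infected/uninfected DMSO controls. EC50 from sigmoidal variable-slope fit. Duplicate wells, three independent experiments.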

[3] = Selectivity index, ratio of CC50 for human U2OS cells infected with amastigote stage of Trypanosoma cruzi Y to EC50 for amastigote stage of Trypanosoma cruzi Y; assay type: toxicity, cell-based; settings: U2OS cells infected with Trypanosoma cruzi Y amastigotes, read-out: Ratio CC50/EC50
In short: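 S.I. = CC50/EC50 from the infected U2OS high-content assay. When CC50 could not be calculated, S.I. = highest tested concentration/EC50.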

[4] = Cytotoxicity against human U2OS cells infected with amastigote stage of Trypanosoma cruzi Y assessed as decrease in number of cells after 96 hrs by Draq5 staining-based high content screening assay; assay type: toxicity, cell-based; settings: U2OS cells infected with Trypanosoma cruzi Y amastigotes
In short: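 Run on the same infected U2OS plates as the antiparasitic read (700 cells/well, 2800 Y strain trypomastigotes, compounds from day 3, 15-point 2-fold dilutions, top 200 µM, 1% DMSO final). Cells fixed after 96 h with 4% paraformaldehyde and stained with 5 µM Draq5. Total cell count compared with DMSO-treated infected controls. CC50 = concentration giving 50% cell number, from sigmoidal variable-slope fit. Three independent experiments.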

EC50 [2] [µM] | SMILES | Activity [1] | Emax [2] [%] | selectivity ratio [3] | CC50 at 96 h [4] [µM]
144 | O=C(Cn1cncn1)c1ccc(F)cc1F | Non-Toxic | 68.7 | > 1.4 | –
5.53 | O=C(Cn1cnc([N+](=O)[O-])n1)c1ccc(F)cc1F | Non-Toxic | 87 | > 36 | –
101 | NC(=O)NN=C(Cn1cnc([N+](=O)[O-])n1)c1ccc(F)cc1F | Non-Toxic | 95.2 | > 2 | –
63.1 | NC(=O)NN=C(Cn1cncn1)c1ccc(F)cc1F | Non-Toxic | 96.6 | > 3.1 | –
21.6 | NC(=S)NN=C(Cn1cnc([N+](=O)[O-])n1)c1ccc(F)cc1F | Non-Toxic | 92.8 | > 9.27 | –
15.4 | NC(=S)NN=C(Cn1cncn1)c1ccc(F)cc1F | Non-Toxic | 95.2 | > 13 | –
3.96 | O=C(Cn1ccnc1[N+](=O)[O-])NCc1ccccc1 [BENZNIDAZOLE] | – | 104 | > 101 | –
0.34 | CC1CS(=O)(=O)CCN1/N=C/c1ccc([N+](=O)[O-])o1 (stereo unspecified) [NIFURTIMOX] | – | 102 | 78.9 | 26.8

Source: ChEMBL document CHEMBL3860031, “Design, synthesis and antitrypanosomal activity of some nitrofurazone 1,2,4-triazolic bioisosteric analogues” (Eur J Med Chem, 2016)
